In ChEMBL document CHEMBL1212902, “Efficient synthesis and biological evaluation of demethyl geranylgeranoic acid derivatives” (Bioorg Med Chem, 2010):
Active and inactive are the calls of the source. No cut-off for these calls is given here.

Columns and labels:
HL-60 [1] = test: Cell cycle arrest in human HL60 cells assessed as accumulation at G0/G1 phase at 25 uM after 24 hrs by flow cytometry; assay type: functional, cell-based
In short: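 HL-60 cells grown in RPMI-1640 with 10% charcoal-stripped FCS and kanamycin at 37 °C in 5% CO2. Cells were exposed at 2.5 × 10^-5 M for 24 h, stained with propidium iodide at 4 °C for 20 min and analysed on a 488 nm flow cytometer. The percentage of cells in G0/G1 is given relative to untreated cells.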

[2] = target: T1, Retinoic acid receptor RXR-alpha (Homo sapiens) (UniProt P19793); test: Transcriptional activation of Gal4-tagged human RXRalpha expressed in human MG63 cells at 1 uM after 48 hrs; assay type: cell-based; conditions: MG-63
T1 sequence (whole entry): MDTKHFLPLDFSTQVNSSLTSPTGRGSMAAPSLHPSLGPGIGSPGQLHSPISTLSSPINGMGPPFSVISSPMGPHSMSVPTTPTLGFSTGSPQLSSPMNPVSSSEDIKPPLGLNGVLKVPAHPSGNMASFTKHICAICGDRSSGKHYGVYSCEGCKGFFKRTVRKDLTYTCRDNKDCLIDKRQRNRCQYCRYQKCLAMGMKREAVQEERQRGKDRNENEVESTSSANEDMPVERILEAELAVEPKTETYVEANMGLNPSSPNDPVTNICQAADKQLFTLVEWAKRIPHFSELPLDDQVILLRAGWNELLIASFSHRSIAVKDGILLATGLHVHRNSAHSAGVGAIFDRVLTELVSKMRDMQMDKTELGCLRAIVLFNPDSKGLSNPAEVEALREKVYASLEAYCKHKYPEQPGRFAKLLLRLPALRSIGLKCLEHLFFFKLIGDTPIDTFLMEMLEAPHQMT
In short: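 Human osteosarcoma MG-63 cells in DMEM with 10% charcoal-stripped FCS were seeded at 2 × 10^5/well the day before transfection. They were cotransfected with human RXR fused to the GAL4 DNA-binding domain, a GAL4-site luciferase reporter and a pRL-CMV control. Cells were then exposed at 10^-6 M for 48 h. Firefly luciferase was normalised to Renilla and expressed as fold over ethanol vehicle, from three experiments with SEM.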

HL-60 [3] = test: Induction of cell differentiation in human HL60 cells assessed as differentiation in to granulocytes; assay type: functional, cell-based
[4] = target: T2, Cellular retinoic acid-binding protein 2 (Rattus norvegicus) (UniProt P51673); test: Transcriptional activation of rat CRABP2 expressed in human MG63 cells coexpressing RXRE at 1 uM after 48 hrs; assay type: cell-based; conditions: MG-63
T2 sequence (whole entry): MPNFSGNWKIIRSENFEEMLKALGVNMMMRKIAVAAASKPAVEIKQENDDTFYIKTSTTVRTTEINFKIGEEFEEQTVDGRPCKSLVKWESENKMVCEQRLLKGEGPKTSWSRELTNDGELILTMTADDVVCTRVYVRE
In short: (§1)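 MG-63 cells were seeded at 2 × 10^5/well, then transfected using Tfx-50 with an SV40-Luc pGL3 reporter plus pRL-CMV. Cells were treated at 10^-6 M for 2 days. Luciferase was normalised to Renilla and reported as fold versus ethanol control, from at least three repeats with SEM.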

[5] = target: T3, Retinoic acid receptor beta (Homo sapiens) (UniProt P10826); test: Transcriptional activation of human RARbeta expressed in human MG63 cells coexpressing RARE at 1 uM after 48 hrs by luciferase reporter gene assay; assay type: cell-based; conditions: MG-63; in short: as §1
T3 sequence (whole entry): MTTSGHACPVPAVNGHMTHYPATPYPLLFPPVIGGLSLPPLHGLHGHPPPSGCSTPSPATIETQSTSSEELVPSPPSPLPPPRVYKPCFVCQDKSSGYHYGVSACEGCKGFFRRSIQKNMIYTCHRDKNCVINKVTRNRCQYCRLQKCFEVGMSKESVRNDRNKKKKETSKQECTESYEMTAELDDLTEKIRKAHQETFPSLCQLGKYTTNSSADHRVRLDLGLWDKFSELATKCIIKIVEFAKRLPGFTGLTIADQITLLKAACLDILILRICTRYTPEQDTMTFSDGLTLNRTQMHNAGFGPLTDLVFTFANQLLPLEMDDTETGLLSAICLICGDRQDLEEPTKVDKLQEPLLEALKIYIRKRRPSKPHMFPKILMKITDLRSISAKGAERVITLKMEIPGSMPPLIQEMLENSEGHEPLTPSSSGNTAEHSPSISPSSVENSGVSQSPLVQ

HL-60 [6] = test: Antiproliferative activity against human HL60 cells after 24 hrs; assay type: functional, cell-based
HL-60 [7] = test: Induction of apoptosis in human HL60 cells after 24 hrs; assay type: functional, cell-based; conditions: in the assay text read “after 3 days” for “after 24 hrs”
In short: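 HL-60 cells were seeded at 10^5 cells/well in RPMI-1640 and treated at 10^-6–10^-4 M. They were propidium iodide-stained and analysed by flow cytometry for cell cycle. Apoptosis is expressed as percent dead cells relative to the total untreated cell count, shown as mean with SEM.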

| SMILES | Activity (HL-60 [1]) | Activity [2] | Activity (HL-60 [3]) | Activity [4] | Activity [5] | Activity (HL-60 [6]) | Activity (HL-60 [7]) |
| --- | --- | --- | --- | --- | --- | --- | --- |
| CC(C)=CCC/C(C)=C/CC/C(C)=C/CC/C=C/C(=O)O | Active | Active | Active | inactive | Active | Active | Active |
| C/C=C/CC/C(C)=C/CC/C(C)=C/CC/C(C)=C/C(=O)O |  |  |  | inactive | Active |  |  |
| CC(C)=CCC/C(C)=C/CC/C=C/CC/C(C)=C/C(=O)O |  |  |  | inactive | Active |  |  |
| CC(C)=CCC/C=C/CC/C(C)=C/CC/C(C)=C/C(=O)O |  |  |  | inactive | Active |  |  |
